Screening results: PubChem BioAssay, several laboratories
An excerpt weighted towards active compounds, which were near 4.9% of everything screened.
STAT1 act-1: STAT1 signaling activation; actives 2.6% (n = 200,000); activation (% of control), % at 5.5 µM; NIH 3T3 STAT1-luciferase reporter, IFN-gamma, luminescence; 100% = IFN-gamma alone, no compound; AID 932;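 active means activation above the screen-wide mean activation plus 3 SD, cut at about 130% in these data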
STAT3 act-1: STAT3 signaling activation | U3A cells, IL-6 STAT3-luciferase reporter, luminescence; 100% = signal with IL-6 EC80 alone | activation (% of control), % at 5.6 µM | actives 0.91% (n = 190,000) | AID 871;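 active means activation above the screen-wide mean of compound activation plus 3 SD, cut at about 130% in these data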
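Test system: Human STAT1-deficient U3A cells with stable STAT3-luciferase reporter | Also added: Interleukin-6, 33 ng/mL | Timing: Compound pre-incubation 1 h before IL-6, then 6 h stimulation at 37 °C | Technique: Luciferase reporter luminescence | Read-out: Percent of IL-6-only median luminescence | Benchmarks: IL-6-only wells as 100% reference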
STAT3 inh: inhibitors of IL-6 induced STAT3 signaling; U3A cells, IL-6 STAT3-luciferase reporter, luminescence; host cell line lacks STAT1; inhibition, % at 5.5 µM; actives 0.89% (n = 190,000); AID 862;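 active means inhibition above the mean inhibition across all screened compounds plus 3 SD, cut at about 44% in these data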
NF-kB expr up: compounds increasing NF-kB expression in human neuronal cells | NF-kB reporter expression; hits give high values | fold change at 12.5 µM | actives 1.6% (n = 190,000) | AID 1239; in the data active means fold change above about 3.3
APP 5'UTR act: activates APP 5'UTR luciferase reporter; SH-SY5Y APP 5'UTR luciferase reporter, luminescence; zero percent = DMSO vehicle wells; activation, % at 2 µM; actives 1% (n = 190,000); AID 1276;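 active means activation above a set limit, based on mean plus 3 SD of controls, cut at about 140% in these data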
STAT1 blocker: reduces IFN-gamma driven STAT1 reporter signal | NIH 3T3 STAT1-luciferase reporter, luminescence | inhibition, % at 5.5 µM | actives 0.35% (n = 200,000);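 active means inhibition above a set limit, the mean inhibition across all tested compounds plus 3 SD, cut at about 34% in these data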
STAT3 act-2: STAT3 activation, confirmation assay. shares compounds with STAT3 act-1. U3A STAT3-luciferase reporter, IL-6 potentiation, luminescence; U3A cells lack STAT1; 100 means same as IL-6 alone. potentiation (% of control), % at 5.7 µM. actives 64% (n = 1,200). AID 1267;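 active means percent activation of the STAT3 luciferase reporter above a set limit taken from the earlier primary screen, cut at about 130% in these data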
NFkB act STAT3ct: activates NF-kappaB, counter-screen to STAT3 activators; human cells, NF-kappaB reporter activation; AID 1309; activation (% of control), % at 5.7 µM; actives 11% (n = 1,200); shares compounds with STAT3 act-1; in the data active means activation above about 120%;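 further: reporter induced by TNF-alpha stimulation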
STAT1 act-2: counter-screen for STAT3 activators: STAT1 activation; shares compounds with STAT3 act-1; NIH 3T3 STAT1-luciferase reporter, IFN-gamma, luminescence; activation (% of control), % at 5.7 µM; actives 13% (n = 1,200);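 active means activation above the solvent-only control well mean plus 3 SD, set per screening run, cut at about 120% in these data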
Each line names hits and unclear results; the compound was inactive in the other large screens (follow-up assays come after a bar, where shown).

Cc1ccc(S(=O)(=O)Nc2cc(C(C(=O)OC(C)C)C(=O)C(F)(F)F)c(O)c3ccccc23)c(C)c1 (stereo not drawn)	STAT3 act-1 138 | STAT3 act-2 inactive | NFkB act STAT3ct inactive | STAT1 act-2 inactive
O=C(Nc1ccc2c(c1)oc1ccccc12)C1CC1	STAT3 act-1 143.3 | STAT3 act-2 142.4 | NFkB act STAT3ct 130.7 | STAT1 act-2 133.8
Cc1cccc(C)c1OCC(=O)Nc1cccc(-c2nnc(-c3ccccc3)o2)c1	none
CCOC(=O)c1sc(NC(=O)C2CC2)cc1C	none
CSc1nc2ccc(NC(=O)C3=NNC(=O)CC3)cc2s1	STAT3 act-1 141 | STAT3 act-2 151 | NFkB act STAT3ct inactive | STAT1 act-2 inactive
CCNC(=S)NNC(=O)c1cc(Br)cs1	none
CC(=O)c1sc(-c2ccccc2Cl)nc1C	none
COc1ccc2oc(=O)c(C(C)=O)cc2c1	none
Cc1onc(-c2ccccc2)c1C(=O)OCC(=O)NCc1ccc(F)cc1	none
O=C(O)c1ccc(NC2=C/C(=N/S(=O)(=O)c3ccccc3)c3ccccc3C2=O)cc1	STAT3 act-1 155.1 (no result: NF-kB expr up) | STAT3 act-2 inactive | NFkB act STAT3ct inactive | STAT1 act-2 inactive
CC(=O)Nc1cccc2c1C(=O)N(c1ccc(C)cc1)C2=O	STAT3 act-1 160 | STAT3 act-2 163 | NFkB act STAT3ct inactive | STAT1 act-2 121
O=C(O)CCS(=O)(=O)c1ccccc1Cl	none
CCOC(=O)CN1C(=O)C(O)(c2c(C)[nH]c3ccccc23)c2ccccc21 (stereo not drawn)	STAT3 act-1 167 | STAT3 act-2 inactive | NFkB act STAT3ct inactive | STAT1 act-2 inactive
Cc1nc([N+](=O)[O-])c(Br)n1Cc1ccc(Cl)c(Cl)c1	STAT3 act-1 139 | STAT3 act-2 inactive | NFkB act STAT3ct inactive | STAT1 act-2 inactive
Cc1cc(-c2nn3c(-c4ccccc4)nnc3s2)c2ccccc2n1	STAT3 act-1 156 | STAT3 act-2 139 | NFkB act STAT3ct inactive | STAT1 act-2 inactive
Cc1oc(/N=C/c2ccccc2O)c(C#N)c1C	STAT3 act-1 146 | STAT3 act-2 157 | NFkB act STAT3ct inactive | STAT1 act-2 inactive
COc1ccccc1N1CCN(C2CCN(C(=O)COc3ccccc3)CC2)CC1	none
COC(=O)c1[nH]c2ccc(F)cc2c1NS(=O)(=O)c1ccc(OC)cc1OC	STAT3 act-1 142.5 | STAT3 act-2 inactive | NFkB act STAT3ct inactive | STAT1 act-2 inactive
CC(C)(C)NC(=O)C(OC(=O)c1cccs1)c1ccc(F)cc1 (stereo not drawn)	none
S=c1[nH]nc(CSc2nc3ccccc3s2)o1	STAT3 act-1 142 | STAT3 act-2 142 | NFkB act STAT3ct inactive | STAT1 act-2 inactive
Cc1ncoc1C(=O)N1CCc2c([nH]c3ccccc23)C1C1CCCCC1 (stereo not drawn)	STAT3 act-1 140 | STAT3 act-2 inactive | NFkB act STAT3ct inactive | STAT1 act-2 inactive
Cc1ccc(/C=C2\SC(=S)N(/N=C/c3cc([N+](=O)[O-])ccc3O)C2=O)o1	none
CCc1ccc(OCC(=O)Nc2ccc(N3CCN(S(C)(=O)=O)CC3)cc2)cc1	none
CN1/C(=C\C=Nc2ccc3ccccc3c2)C(C)(C)c2ccccc21	STAT3 act-1 148 | STAT3 act-2 inactive | NFkB act STAT3ct inactive | STAT1 act-2 inactive
CN1CCN(CCCNC(=O)c2cc3c(-c4ccc(Cl)cc4)nn(C)c3s2)CC1	STAT3 act-1 173 | STAT3 act-2 149 | NFkB act STAT3ct inactive | STAT1 act-2 inactive
COc1cc2cc(/C=C/C(=O)c3ccco3)c(Cl)nc2cc1OC	STAT3 act-1 139 | STAT3 act-2 inactive | NFkB act STAT3ct inactive | STAT1 act-2 inactive
COc1ccccc1-c1nc(N)n[nH]1	STAT3 act-1 146 | STAT3 act-2 inactive | NFkB act STAT3ct inactive | STAT1 act-2 inactive
CCc1ccc(-n2cc(-c3ccc(F)cc3)[n+]3c2SCCC3)cc1	none
CN(C)c1oc(-c2cccs2)nc1C#N	none
CCOc1cc(CNCc2cccnc2)ccc1OCC(=O)NC(C)(C)C	none
CCC(Sc1nnnn1-c1ccccc1)C(=O)Nc1nc2ccccc2s1 (stereo not drawn)	STAT3 act-1 157 | STAT3 act-2 155 | NFkB act STAT3ct inactive | STAT1 act-2 inactive
C=CCn1c(COc2ccc(CC)cc2)nnc1SC/C(O)=C(\C#N)c1nc2ccccc2[nH]1	STAT3 act-1 160 | STAT3 act-2 150 | NFkB act STAT3ct inactive | STAT1 act-2 inactive
C/C(CC(C)(C)c1ccccc1)=N\NS(=O)(=O)c1ccccc1	none
COc1cc(C(C[N+](=O)[O-])c2c(C)[nH]c3ccccc23)cc(OC)c1OC (stereo not drawn)	STAT3 act-1 142 | STAT3 act-2 inactive | NFkB act STAT3ct inactive | STAT1 act-2 inactive
CC(/C=N\NC(=O)CN1CCN(S(=O)(=O)c2ccc(C)cc2)CC1)=C\c1ccccc1	none
O=c1c2ccc([N+](=O)[O-])c3cccc(c32)c2nc3ccccc3n12	STAT3 act-1 148 | STAT3 act-2 150 | NFkB act STAT3ct inactive | STAT1 act-2 inactive
O=C(NC(=S)N1CCCc2ccccc21)c1ccccc1	STAT3 act-1 166.5 | STAT3 act-2 148.6 | NFkB act STAT3ct inactive | STAT1 act-2 inactive
COc1ccccc1CCc1nnc(CCC(=O)N(C)Cc2ccncc2C)o1	none
O=C(O)c1ccccc1N/C=C\[N+](=O)[O-]	none
COc1ccc2c(C)cc(N3CCOCC3)nc2c1	none
Cc1ccc2c(c1)C1(C(=O)N2)N2CCCC2C(C(=O)c2ccc3ccccc3c2)C12C(=O)Nc1ccccc12 (stereo not drawn)	none (no result: STAT1 act-1, STAT3 act-1, STAT3 inh, NF-kB expr up, STAT1 blocker)
O=C(COC(=O)C1CSC2(c3ccc(F)cc3)CCC(=O)N12)NC(=O)NC1CCCC1 (stereo not drawn)	none
Cc1nc2ncnn2c(C)c1C/C=C/c1ccccc1	none
Cn1ncc2c(NNC(=O)C3CCCCC3)ncnc21	none
Cc1ccc(-n2nc(C)c3c(-c4cccs4)c(C#N)c(N)nc32)cc1	STAT3 act-1 144 | STAT3 act-2 inactive | NFkB act STAT3ct inactive | STAT1 act-2 inactive
Oc1ccc2ccccc2c1/C=N/Nc1ccccc1	STAT3 act-1 151 | STAT3 act-2 150 | NFkB act STAT3ct inactive | STAT1 act-2 inactive
Fc1ccc(-c2ncc3ccccn23)cc1	none
